Test results from ChEMBL document CHEMBL5058577, “EUbOPEN Chemogenomics Library 2 (Multiplex)” (2022).

Test system: HEK-293T
Test: Multiplex assay against HEK293T
Assay type: toxicity, cell-based
Conditions: human
Method in brief: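 Imaging took place on a CQ1 microscope at 37°C and 5% CO2 once compound had been added to live cells stained at seeding with Hoechst33342, BioTracker Green Microtubule Cytoskeleton Dye, MitoTracker Red and Annexin V Alexa Fluor 680. CellPathfinder machine-learning gating classed cells as Hoechst high-intensity objects or normal cells, classed normal cells as having healthy, pyknosed or fragmented nuclei, and classed pyknosed cells as mitotic or apoptotic. Tubulin, mitochondrial-mass and membrane-permeability phenotypes are per cents of the healthy-nucleus cells.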

[1] = 12 h, 1 µM, compound concentration 1 uM, replicate 1
[2] = 12 h, 1 µM, compound concentration 1 uM, replicate 2
[3] = 12 h, 10 µM, compound concentration 10 uM, replicate 1
[4] = 12 h, 10 µM, compound concentration 10 uM, replicate 2
[5] = 24 h, 1 µM, compound concentration 1 uM, replicate 1
[6] = 24 h, 1 µM, compound concentration 1 uM, replicate 2
[7] = 24 h, 10 µM, compound concentration 10 uM, replicate 1
[8] = 24 h, 10 µM, compound concentration 10 uM, replicate 2
[9] = 48 h, 1 µM, compound concentration 1 uM, replicate 1
[10] = 48 h, 1 µM, compound concentration 1 uM, replicate 2
[11] = 48 h, 10 µM, compound concentration 10 uM, replicate 1
[12] = 48 h, 10 µM, compound concentration 10 uM, replicate 2

COc1cc(Nc2ncc3c(n2)-c2ccc(Cl)cc2C(c2c(F)cccc2OC)=NC3)ccc1C(=O)O [ALISERTIB]
Population Apoptotic (%) [1]: 38%
Population Fragmented Nuclei (%) [1]: 3%
Population Healthy Nuclei (%) [1]: 88%
Population Hoechst High Intensity Objects (%) [1]: 5%
Population Membrane Permeable-Phenotype (%) [1]: 0%
Population Mitochondria Different-Phenotype (%) [1]: 44%
Population Mitotic Cells (%) [1]: 61%
Population Normal (%) [1]: 94%
Population Pyknosed Nuclei (%) [1]: 7%
Population Tubulin-Different-Phenotype (%) [1]: 46%
Population Apoptotic (%) [2]: 61%
Population Fragmented Nuclei (%) [2]: 7%
Population Healthy Nuclei (%) [2]: 85%
Population Hoechst High Intensity Objects (%) [2]: 7%
Population Mitochondria Different-Phenotype (%) [2]: 69%
Population Mitotic Cells (%) [2]: 38%
Population Normal (%) [2]: 93%
Population Tubulin-Different-Phenotype (%) [2]: 49%
Population Apoptotic (%) [3]: 61%
Population Fragmented Nuclei (%) [3]: 8%
Population Healthy Nuclei (%) [3]: 74%
Population Hoechst High Intensity Objects (%) [3]: 9%
Population Membrane Permeable-Phenotype (%) [3]: 0%
Population Mitochondria Different-Phenotype (%) [3]: 80%
Population Mitotic Cells (%) [3]: 38%
Population Normal (%) [3]: 90%
Population Pyknosed Nuclei (%) [3]: 16%
Population Tubulin-Different-Phenotype (%) [3]: 68%
Population Apoptotic (%) [4]: 88%
Population Fragmented Nuclei (%) [4]: 9%
Population Healthy Nuclei (%) [4]: 72%
Population Hoechst High Intensity Objects (%) [4]: 15%
Population Mitochondria Different-Phenotype (%) [4]: 82%
Population Mitotic Cells (%) [4]: 11%
Population Normal (%) [4]: 84%
Population Pyknosed Nuclei (%) [4]: 17%
Population Tubulin-Different-Phenotype (%) [4]: 54%
Population Apoptotic (%) [5]: 50%
Population Fragmented Nuclei (%) [5]: 10%
Population Healthy Nuclei (%) [5]: 82%
Population Hoechst High Intensity Objects (%) [5]: 3%
Population Membrane Permeable-Phenotype (%) [5]: 0%
Population Mitochondria Different-Phenotype (%) [5]: 25%
Population Mitotic Cells (%) [5]: 50%
Population Normal (%) [5]: 96%
Population Pyknosed Nuclei (%) [5]: 7%
Population Tubulin-Different-Phenotype (%) [5]: 31%
Population Apoptotic (%) [6]: 47%
Population Fragmented Nuclei (%) [6]: 9%
Population Healthy Nuclei (%) [6]: 81%
Population Hoechst High Intensity Objects (%) [6]: 9%
Population Mitochondria Different-Phenotype (%) [6]: 47%
Population Mitotic Cells (%) [6]: 52%
Population Normal (%) [6]: 90%
Population Pyknosed Nuclei (%) [6]: 9%
Population Tubulin-Different-Phenotype (%) [6]: 30%
Population Apoptotic (%) [7]: 54%
Population Fragmented Nuclei (%) [7]: 8%
Population Healthy Nuclei (%) [7]: 74%
Population Hoechst High Intensity Objects (%) [7]: 6%
Population Membrane Permeable-Phenotype (%) [7]: 0%
Population Mitochondria Different-Phenotype (%) [7]: 75%
Population Mitotic Cells (%) [7]: 45%
Population Normal (%) [7]: 93%
Population Pyknosed Nuclei (%) [7]: 16%
Population Tubulin-Different-Phenotype (%) [7]: 64%
Population Apoptotic (%) [8]: 56%
Population Fragmented Nuclei (%) [8]: 12%
Population Healthy Nuclei (%) [8]: 55%
Population Hoechst High Intensity Objects (%) [8]: 34%
Population Membrane Permeable-Phenotype (%) [8]: 1%
Population Mitochondria Different-Phenotype (%) [8]: 86%
Population Mitotic Cells (%) [8]: 43%
Population Normal (%) [8]: 65%
Population Pyknosed Nuclei (%) [8]: 31%
Population Tubulin-Different-Phenotype (%) [8]: 50%
Population Apoptotic (%) [9]: 31%
Population Fragmented Nuclei (%) [9]: 14%
Population Healthy Nuclei (%) [9]: 79%
Population Hoechst High Intensity Objects (%) [9]: 3%
Population Membrane Permeable-Phenotype (%) [9]: 0%
Population Mitochondria Different-Phenotype (%) [9]: 14%
Population Mitotic Cells (%) [9]: 68%
Population Normal (%) [9]: 96%
Population Pyknosed Nuclei (%) [9]: 5%
Population Tubulin-Different-Phenotype (%) [9]: 17%
Population Apoptotic (%) [10]: 57%
Population Fragmented Nuclei (%) [10]: 16%
Population Healthy Nuclei (%) [10]: 77%
Population Hoechst High Intensity Objects (%) [10]: 15%
Population Mitochondria Different-Phenotype (%) [10]: 27%
Population Mitotic Cells (%) [10]: 42%
Population Normal (%) [10]: 84%
Population Tubulin-Different-Phenotype (%) [10]: 24%
Population Apoptotic (%) [11]: 48%
Population Fragmented Nuclei (%) [11]: 13%
Population Healthy Nuclei (%) [11]: 78%
Population Hoechst High Intensity Objects (%) [11]: 5%
Population Membrane Permeable-Phenotype (%) [11]: 0%
Population Mitochondria Different-Phenotype (%) [11]: 57%
Population Mitotic Cells (%) [11]: 52%
Population Normal (%) [11]: 94%
Population Pyknosed Nuclei (%) [11]: 7%
Population Tubulin-Different-Phenotype (%) [11]: 42%
Population Apoptotic (%) [12]: 82%
Population Fragmented Nuclei (%) [12]: 19%
Population Healthy Nuclei (%) [12]: 61%
Population Hoechst High Intensity Objects (%) [12]: 32%
Population Membrane Permeable-Phenotype (%) [12]: 4%
Population Mitochondria Different-Phenotype (%) [12]: 73%
Population Mitotic Cells (%) [12]: 17%
Population Normal (%) [12]: 67%
Population Pyknosed Nuclei (%) [12]: 19%
Population Tubulin-Different-Phenotype (%) [12]: 38%

O=c1nc2[nH]c3ccccc3nc-2c(=O)[nH]1 [ALLOXAZINE]
Population Apoptotic (%) [1]: 27%
Population Fragmented Nuclei (%) [1]: 8%
Population Healthy Nuclei (%) [1]: 77%
Population Hoechst High Intensity Objects (%) [1]: 8%
Population Membrane Permeable-Phenotype (%) [1]: 0%
Population Mitochondria Different-Phenotype (%) [1]: 44%
Population Mitotic Cells (%) [1]: 72%
Population Normal (%) [1]: 91%
Population Pyknosed Nuclei (%) [1]: 13%
Population Tubulin-Different-Phenotype (%) [1]: 33%
Total Cell Count [1]: 377
Population Apoptotic (%) [2]: 44%
Population Fragmented Nuclei (%) [2]: 4%
Population Healthy Nuclei (%) [2]: 79%
Population Hoechst High Intensity Objects (%) [2]: 7%
Population Mitochondria Different-Phenotype (%) [2]: 66%
Population Mitotic Cells (%) [2]: 55%
Population Normal (%) [2]: 92%
Population Pyknosed Nuclei (%) [2]: 15%
Population Tubulin-Different-Phenotype (%) [2]: 25%
Total Cell Count [2]: 345
Population Apoptotic (%) [3]: 40%
Population Fragmented Nuclei (%) [3]: 10%
Population Healthy Nuclei (%) [3]: 71%
Population Hoechst High Intensity Objects (%) [3]: 5%
Population Membrane Permeable-Phenotype (%) [3]: 0%
Population Mitochondria Different-Phenotype (%) [3]: 53%
Population Mitotic Cells (%) [3]: 59%
Population Normal (%) [3]: 94%
Population Pyknosed Nuclei (%) [3]: 18%
Population Tubulin-Different-Phenotype (%) [3]: 31%
Total Cell Count [3]: 362
Population Apoptotic (%) [4]: 60%
Population Fragmented Nuclei (%) [4]: 8%
Population Healthy Nuclei (%) [4]: 70%
Population Hoechst High Intensity Objects (%) [4]: 15%
Population Mitochondria Different-Phenotype (%) [4]: 67%
Population Mitotic Cells (%) [4]: 40%
Population Normal (%) [4]: 84%
Population Pyknosed Nuclei (%) [4]: 20%
Population Tubulin-Different-Phenotype (%) [4]: 20%
Total Cell Count [4]: 323
Population Apoptotic (%) [5]: 22%
Population Fragmented Nuclei (%) [5]: 10%
Population Healthy Nuclei (%) [5]: 76%
Population Hoechst High Intensity Objects (%) [5]: 4%
Population Membrane Permeable-Phenotype (%) [5]: 0%
Population Mitochondria Different-Phenotype (%) [5]: 24%
Population Mitotic Cells (%) [5]: 77%
Population Normal (%) [5]: 95%
Population Pyknosed Nuclei (%) [5]: 12%
Population Tubulin-Different-Phenotype (%) [5]: 19%
Total Cell Count [5]: 504
Population Apoptotic (%) [6]: 33%
Population Fragmented Nuclei (%) [6]: 7%
Population Healthy Nuclei (%) [6]: 83%
Population Hoechst High Intensity Objects (%) [6]: 7%
Population Mitochondria Different-Phenotype (%) [6]: 41%
Population Mitotic Cells (%) [6]: 66%
Population Normal (%) [6]: 92%
Population Pyknosed Nuclei (%) [6]: 8%
Population Tubulin-Different-Phenotype (%) [6]: 12%
Total Cell Count [6]: 391
Population Apoptotic (%) [7]: 27%
Population Fragmented Nuclei (%) [7]: 9%
Population Healthy Nuclei (%) [7]: 77%
Population Hoechst High Intensity Objects (%) [7]: 6%
Population Membrane Permeable-Phenotype (%) [7]: 0%
Population Mitochondria Different-Phenotype (%) [7]: 34%
Population Mitotic Cells (%) [7]: 72%
Population Normal (%) [7]: 93%
Population Pyknosed Nuclei (%) [7]: 12%
Population Tubulin-Different-Phenotype (%) [7]: 21%
Total Cell Count [7]: 491
Population Apoptotic (%) [8]: 50%
Population Healthy Nuclei (%) [8]: 72%
Population Hoechst High Intensity Objects (%) [8]: 15%
Population Mitochondria Different-Phenotype (%) [8]: 48%
Population Mitotic Cells (%) [8]: 50%
Population Normal (%) [8]: 84%
Population Pyknosed Nuclei (%) [8]: 17%
Population Tubulin-Different-Phenotype (%) [8]: 16%
Total Cell Count [8]: 371
Population Apoptotic (%) [9]: 32%
Population Fragmented Nuclei (%) [9]: 14%
Population Healthy Nuclei (%) [9]: 77%
Population Hoechst High Intensity Objects (%) [9]: 3%
Population Membrane Permeable-Phenotype (%) [9]: 1%
Population Mitochondria Different-Phenotype (%) [9]: 18%
Population Mitotic Cells (%) [9]: 67%
Population Normal (%) [9]: 96%
Population Pyknosed Nuclei (%) [9]: 8%
Population Tubulin-Different-Phenotype (%) [9]: 13%
Total Cell Count [9]: 773
Population Apoptotic (%) [10]: 27%
Population Fragmented Nuclei (%) [10]: 11%
Population Healthy Nuclei (%) [10]: 82%
Population Hoechst High Intensity Objects (%) [10]: 4%
Population Membrane Permeable-Phenotype (%) [10]: 0%
Population Mitochondria Different-Phenotype (%) [10]: 26%
Population Mitotic Cells (%) [10]: 72%
Population Normal (%) [10]: 95%
Population Pyknosed Nuclei (%) [10]: 6%
Population Tubulin-Different-Phenotype (%) [10]: 12%
Total Cell Count [10]: 636
Population Apoptotic (%) [11]: 29%
Population Fragmented Nuclei (%) [11]: 15%
Population Healthy Nuclei (%) [11]: 76%
Population Hoechst High Intensity Objects (%) [11]: 3%
Population Membrane Permeable-Phenotype (%) [11]: 0%
Population Mitochondria Different-Phenotype (%) [11]: 17%
Population Mitotic Cells (%) [11]: 70%
Population Normal (%) [11]: 96%
Population Pyknosed Nuclei (%) [11]: 7%
Population Tubulin-Different-Phenotype (%) [11]: 11%
Total Cell Count [11]: 700
Population Apoptotic (%) [12]: 48%
Population Fragmented Nuclei (%) [12]: 14%
Population Healthy Nuclei (%) [12]: 78%
Population Hoechst High Intensity Objects (%) [12]: 4%
Population Mitochondria Different-Phenotype (%) [12]: 28%
Population Mitotic Cells (%) [12]: 51%
Population Normal (%) [12]: 95%
Population Pyknosed Nuclei (%) [12]: 6%
Population Tubulin-Different-Phenotype (%) [12]: 14%
Total Cell Count [12]: 531
